# Assay results taken from ChEMBL document CHEMBL1149111, “Design and synthesis of a fluoroindolocarbazole series as selective topoisomerase I active agents. Discovery of water-soluble 3,9-difluoro-12,13-dihydro-13-[6-amino-beta-D-glucopyranosyl]-5H,13H-benzo[b]- thienyl[2,3-a]pyrrolo[3,4-c]carbazole- 5,7(6H)-dione (BMS-251873) with curative antitumor …” (J Med Chem, 2004).
# Key:
# [1] = Ratio for cytotoxicity against camptothecin resistant P388/CPT45 cells to that of parental P388 cells; assay type: functional, Mus musculus
# Summary of the method: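 Cytotoxicity after 3-day continuous exposure by tetrazolium dye conversion, read at 450 nm, in camptothecin-resistant P388/CPT45 cells and parental P388 cells; value is IC50 in P388/CPT45 divided by IC50 in P388.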
# P388 = assay: In vitro cytotoxic concentration against P388 murine leukemia cells was determined; assay type: functional, cell-based; conditions: Mus musculus
# Summary of the method: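 P388 murine leukemia cells exposed continuously to compound for 3 days; proliferation measured by soluble tetrazolium/formazan conversion (absorbance 450 nm). IC50 = concentration reducing absorbance to 50% of untreated control cells; reported as mean.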
# [2] = target: T1, DNA topoisomerase 1 (Homo sapiens) (UniProt P11387); assay: Ratio of effective concentration for inducing single strand breaks in the DNA substrate by topoisomerase I compared to camptothecin
# T1 sequence (whole entry): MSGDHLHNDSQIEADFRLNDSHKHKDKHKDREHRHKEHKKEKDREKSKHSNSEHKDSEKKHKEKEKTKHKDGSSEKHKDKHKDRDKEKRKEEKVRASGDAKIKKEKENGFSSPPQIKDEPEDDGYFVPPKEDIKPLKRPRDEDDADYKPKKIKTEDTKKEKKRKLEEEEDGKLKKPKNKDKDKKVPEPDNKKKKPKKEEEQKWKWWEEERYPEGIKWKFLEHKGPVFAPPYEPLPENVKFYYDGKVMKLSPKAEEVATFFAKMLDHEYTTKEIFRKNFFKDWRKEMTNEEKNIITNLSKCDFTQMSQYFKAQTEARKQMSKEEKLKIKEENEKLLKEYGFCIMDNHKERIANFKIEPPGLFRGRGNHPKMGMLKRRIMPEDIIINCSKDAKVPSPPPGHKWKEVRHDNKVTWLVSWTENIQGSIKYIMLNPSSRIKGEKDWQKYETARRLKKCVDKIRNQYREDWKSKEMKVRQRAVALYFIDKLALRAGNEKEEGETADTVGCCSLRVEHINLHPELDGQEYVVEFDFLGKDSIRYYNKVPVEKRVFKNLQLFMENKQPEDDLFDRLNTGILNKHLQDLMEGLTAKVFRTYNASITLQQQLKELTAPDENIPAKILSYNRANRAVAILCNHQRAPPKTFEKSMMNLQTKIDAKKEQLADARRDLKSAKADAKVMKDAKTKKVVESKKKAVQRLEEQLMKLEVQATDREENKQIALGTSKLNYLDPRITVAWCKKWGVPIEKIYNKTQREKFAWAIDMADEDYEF
# Summary of the method: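 Topoisomerase I-mediated single-strand breaks in DNA substrate assayed by a modified Hsiang protocol; median effective concentration (EC50) for break induction divided by camptothecin EC50 measured in the same experiment.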
# [3] = Half life of compound was determined in plasma of mice at 5 mg/Kg; assay type: ADME, organism-based; conditions: mouse
# Mus musculus [4] = assay: Inhibitory concentration of compound was determined after intravenous administration in mice after 8 hours of exposure at 5 mg/Kg; assay type: ADME, organism-based
# [5] = Volume of distribution of compound in plasma was determined at 5 mg/Kg; assay type: ADME, organism-based; conditions: mouse, read-out: Vds
# [6] = Plasma clearance at 5 mg/Kg; assay type: ADME, organism-based; conditions: mouse
# Mus musculus [7] = assay: Area under curve was determined for the compound at 5 mg/Kg; assay type: ADME, organism-based; conditions: in vivo
# Mus musculus [8] = assay: Inhibitory concentration of compound was determined after intravenous administration in mice after 8 hours of exposure at 24 mg/Kg; assay type: ADME, organism-based
# [9] = Half life of compound was determined in plasma of mice at 24 mg/Kg; assay type: ADME, organism-based; conditions: mouse
# [10] = Volume of distribution of compound in plasma was determined at 24 mg/Kg; assay type: ADME, organism-based; conditions: mouse, read-out: Vds
# Mus musculus [11] = assay: Area under curve was determined for the compound at 24 mg/Kg; assay type: ADME, organism-based; conditions: in vivo
# [12] = Plasma clearance at 24 mg/Kg; assay type: ADME, organism-based; conditions: mouse
Compound,Ratio [1],IC50 (P388) [nM],Ratio [2],other results
CN1C(=O)c2c(c3c4cc(F)ccc4n(C4OC(CO)C(O)C(O)C4O)c3c3sc4ccc(F)cc4c23)C1=O (stereo not given),14.1,236,0.48,
O=C1NC(=O)c2c1c1c3cc(F)ccc3sc1c1c2c2cc(F)ccc2n1C1OC(CO)C(O)C(O)C1O (stereo not given),232.5,10,0.09,half-life [3]: 7.6 h; IC50 (Mus musculus [4]): 150 nM; Vd [5]: 1.27 L/kg; clearance [6]: 9.33 mL/min/kg; AUC (Mus musculus [7]): 0.068 uM hr ml-1
O=C1NC(=O)c2c1c1c3ccccc3[nH]c1c1c2c2ccc(F)cc2n1C1OC(CO)C(O)C(O)C1O (stereo not given),4.6,392,3.1,
O=C1NC(=O)c2c1c1c3ccccc3sc1c1c2c2cc(F)ccc2n1C1OC(CO)C(O)C(O)C1O (stereo not given),>51.3,155,2.2,
O=C1NC(=O)c2c1c1c3cc(F)c(F)cc3[nH]c1c1c2c2cc(F)c(F)cc2n1C1OC(CO)C(O)C(O)C1O (stereo not given),67.1,7,0.69,
O=C1NC(=O)c2c1c1c3cc(F)ccc3oc1c1c2c2cc(F)ccc2n1C1OC(CO)C(O)C(O)C1O (stereo not given),63.7,114,0.27,
O=C1NC(=O)c2c1c1c3cc(F)ccc3[nH]c1c1c2c2cc(F)ccc2n1C1OC(CO)C(O)C(O)C1O (stereo not given),182.7,,0.22,IC50 (Mus musculus [8]): 860 nM; half-life [9]: 1.6 h; Vd [10]: 0.1 L/kg; AUC (Mus musculus [11]): 0.17 uM hr ml-1; clearance [12]: 3.6 mL/min/kg
O=C1NC(=O)c2c1c1c3ccc(F)cc3[nH]c1c1c2c2ccc(F)cc2n1C1OC(CO)C(O)C(O)C1O (stereo not given),8.7,260,2,
NN1C(=O)c2c(c3c4cc(F)ccc4n(C4OC(CO)C(O)C(O)C4O)c3c3[nH]c4ccc(F)cc4c23)C1=O (stereo not given),196.9,20,0.22,
CN1C(=O)c2c(c3c4cc(F)ccc4n(C4OC(CO)C(O)C(O)C4O)c3c3[nH]c4ccc(F)cc4c23)C1=O (stereo not given),>10.8,862,1,
O=C1c2c(c3c4cc(F)ccc4n(C4OC(CO)C(O)C(O)C4O)c3c3[nH]c4ccc(F)cc4c23)C(=O)N1O (stereo not given),19.6,35,0.08,
O=C1NC(=O)c2c1c1c3cccc(Cl)c3[nH]c1c1c2c2cccc(Cl)c2n1C1OC(CO)C(O)C(O)C1O (stereo not given),1.26,540,> 500,
Cn1c2cc(F)c(F)cc2c2c3c(c4c5cc(F)c(F)cc5n(C5OC(CO)C(O)C(O)C5O)c4c21)C(=O)NC3=O (stereo not given),>1,> 8720,> 600,
O=C1NC(=O)c2c1c1c3ccccc3oc1c1c2c2cc(F)ccc2n1C1OC(CO)C(O)C(O)C1O (stereo not given),13.6,529,1.5,
O=C1NC(=O)c2c1c1c3ccc(F)cc3[nH]c1c1c2c2ccccc2n1C1OC(CO)C(O)C(O)C1O (stereo not given),11.4,98,> 200,
O=C1NC(=O)c2c1c1c3cc(F)ccc3[nH]c1c1c2c2ccccc2n1C1OC(CO)C(O)C(O)C1O (stereo not given),31.7,101,1.7,
O=C1NC(=O)c2c1c1c3ccccc3[nH]c1c1c2c2cc(F)ccc2n1C1OC(CO)C(O)C(O)C1O (stereo not given),>9.5,1040,6.6,
